Several values for one entry are separate records, joined by “and”; a condition that tells them apart may be missing. Identical values can stand only once.
Tested on: Fibroblast
Test: Multiplex assay against human fibroblast
Type: toxicity, cell-based
Outline: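 Imaging took place on a CQ1 microscope at 37°C and 5% CO2 once compound had been added to live cells stained at seeding with Hoechst33342, BioTracker Green Microtubule Cytoskeleton Dye, MitoTracker Red and Annexin V Alexa Fluor 680. CellPathfinder machine-learning gating classed cells as Hoechst high-intensity objects or normal cells, classed normal cells as having healthy, pyknosed or fragmented nuclei, and classed pyknosed cells as mitotic or apoptotic. Tubulin, mitochondrial-mass and membrane-permeability phenotypes are per cents of the healthy-nucleus cells.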

[1] = 12 h, 1 µM, compound concentration 1 uM
[2] = 12 h, 10 µM, compound concentration 10 uM
[3] = 24 h, 1 µM, compound concentration 1 uM
[4] = 24 h, 10 µM, compound concentration 10 uM
[5] = 48 h, 1 µM, compound concentration 1 uM
[6] = 48 h, 10 µM, compound concentration 10 uM

## O=C(Nc1cc(C(F)(F)F)ccc1N1CCCCC1)c1ccncc1
[1]
  Population Fragmented Nuclei (%): 13.9% and 8.06%
  Population Healthy Nuclei (%): 57.22% and 74.41%
  Population Hoechst High Intensity Objects (%): 0%
  Population Membrane Permeable-Phenotype (%): 1.87% and 1.91%
  Population Mitochondria Different-Phenotype (%): 6.54% and 10.83%
  Population Mitotic Cells (%): 92.59% and 75.68%
  Population Normal (%): 100%
  Population Pyknosed Nuclei (%): 28.88% and 17.54%
  Population Tubulin-Different-Phenotype (%): 13.08% and 22.93%
  Total Cell Count: 187 and 211
[2]
  Population Apoptotic (%): 17.46% and 11.48%
  Population Fragmented Nuclei (%): 7.6% and 3.1%
  Population Healthy Nuclei (%): 55.56% and 69.91%
  Population Hoechst High Intensity Objects (%): 0%
  Population Membrane Permeable-Phenotype (%): 9.47% and 6.96%
  Population Mitochondria Different-Phenotype (%): 26.32% and 21.52%
  Population Mitotic Cells (%): 82.54% and 88.52%
  Population Normal (%): 100%
  Population Pyknosed Nuclei (%): 36.84% and 26.99%
  Population Tubulin-Different-Phenotype (%): 35.79% and 71.52%
  Total Cell Count: 171 and 226
[3]
  Population Apoptotic (%): 11.76% and 28.57%
  Population Fragmented Nuclei (%): 9.18% and 7.73%
  Population Healthy Nuclei (%): 74.4% and 82.13%
  Population Hoechst High Intensity Objects (%): 0%
  Population Membrane Permeable-Phenotype (%): 4.55% and 4.12%
  Population Mitochondria Different-Phenotype (%): 4.55% and 8.82%
  Population Mitotic Cells (%): 88.24% and 71.43%
  Population Normal (%): 100%
  Population Pyknosed Nuclei (%): 16.43% and 10.14%
  Population Tubulin-Different-Phenotype (%): 16.23% and 21.76%
  Total Cell Count: 207
[4]
  Population Apoptotic (%): 20.83% and 16.98%
  Population Fragmented Nuclei (%): 6.81% and 3.07%
  Population Healthy Nuclei (%): 68.06% and 73.68%
  Population Hoechst High Intensity Objects (%): 0%
  Population Membrane Permeable-Phenotype (%): 5.38% and 5.95%
  Population Mitochondria Different-Phenotype (%): 30.77% and 20.24%
  Population Mitotic Cells (%): 79.17% and 83.02%
  Population Normal (%): 100%
  Population Pyknosed Nuclei (%): 25.13% and 23.25%
  Population Tubulin-Different-Phenotype (%): 53.08% and 70.24%
  Total Cell Count: 191 and 228
[5]
  Population Apoptotic (%): 11.11% and 10%
  Population Fragmented Nuclei (%): 14.08% and 11%
  Population Healthy Nuclei (%): 81.69% and 84.21%
  Population Hoechst High Intensity Objects (%): 0%
  Population Membrane Permeable-Phenotype (%): 1.72% and 2.84%
  Population Mitochondria Different-Phenotype (%): 8.62% and 5.11%
  Population Mitotic Cells (%): 88.89% and 90%
  Population Normal (%): 100%
  Population Pyknosed Nuclei (%): 4.23% and 4.78%
  Total Cell Count: 213 and 209
[6]
  Population Fragmented Nuclei (%): 9.23% and 2.62%
  Population Healthy Nuclei (%): 81.54% and 82.97%
  Population Hoechst High Intensity Objects (%): 0%
  Population Membrane Permeable-Phenotype (%): 0% and 7.37%
  Population Mitochondria Different-Phenotype (%): 17.61% and 13.68%
  Population Mitotic Cells (%): 61.11% and 90.91%
  Population Normal (%): 100%
  Population Pyknosed Nuclei (%): 9.23% and 14.41%
  Population Tubulin-Different-Phenotype (%): 31.45% and 73.68%
  Total Cell Count: 195 and 229

## COc1cccc2c1c(NS(=O)(=O)c1ccc(Cl)s1)nn2Cc1cccc(CNC(=O)C(C)(C)O)c1
[1]
  Population Apoptotic (%): 43% and 33%
  Population Fragmented Nuclei (%): 16% and 26%
  Population Healthy Nuclei (%): 66% and 54%
  Population Hoechst High Intensity Objects (%): 0%
  Population Membrane Permeable-Phenotype (%): 1% and 4%
  Population Mitochondria Different-Phenotype (%): 2% and 1%
  Population Mitotic Cells (%): 56% and 66%
  Population Normal (%): 99% and 100%
  Population Pyknosed Nuclei (%): 17% and 18%
  Population Tubulin-Different-Phenotype (%): 27% and 18%
  Total Cell Count: 134 and 112
[2]
  Population Apoptotic (%): 42% and 41%
  Population Fragmented Nuclei (%): 13% and 24%
  Population Healthy Nuclei (%): 72% and 55%
  Population Hoechst High Intensity Objects (%): 2% and 7%
  Population Membrane Permeable-Phenotype (%): 1% and 7%
  Population Mitochondria Different-Phenotype (%): 11% and 4%
  Population Mitotic Cells (%): 57% and 58%
  Population Normal (%): 97% and 92%
  Population Pyknosed Nuclei (%): 13% and 19%
  Population Tubulin-Different-Phenotype (%): 37% and 55%
  Total Cell Count: 211 and 174
[3]
  Population Apoptotic (%): 55% and 50%
  Population Fragmented Nuclei (%): 19% and 28%
  Population Healthy Nuclei (%): 68% and 49%
  Population Hoechst High Intensity Objects (%): 2% and 1%
  Population Membrane Permeable-Phenotype (%): 2% and 7%
  Population Mitochondria Different-Phenotype (%): 3% and 5%
  Population Mitotic Cells (%): 44% and 50%
  Population Normal (%): 97% and 98%
  Population Pyknosed Nuclei (%): 12% and 22%
  Population Tubulin-Different-Phenotype (%): 28% and 35%
  Total Cell Count: 144 and 110
[4]
  Population Apoptotic (%): 48% and 50%
  Population Fragmented Nuclei (%): 11% and 22%
  Population Healthy Nuclei (%): 74% and 55%
  Population Hoechst High Intensity Objects (%): 2% and 8%
  Population Membrane Permeable-Phenotype (%): 1% and 6%
  Population Mitochondria Different-Phenotype (%): 7% and 2%
  Population Mitotic Cells (%): 52% and 50%
  Population Normal (%): 97% and 92%
  Population Pyknosed Nuclei (%): 13% and 22%
  Population Tubulin-Different-Phenotype (%): 30% and 48%
  Total Cell Count: 190 and 175
[5]
  Population Apoptotic (%): 62% and 75%
  Population Fragmented Nuclei (%): 21% and 26%
  Population Healthy Nuclei (%): 66% and 60%
  Population Hoechst High Intensity Objects (%): 5% and 2%
  Population Membrane Permeable-Phenotype (%): 1% and 8%
  Population Mitochondria Different-Phenotype (%): 5% and 3%
  Population Mitotic Cells (%): 37% and 25%
  Population Normal (%): 94% and 97%
  Population Pyknosed Nuclei (%): 12%
  Population Tubulin-Different-Phenotype (%): 30% and 55%
  Total Cell Count: 135 and 99
[6]
  Population Apoptotic (%): 63% and 51%
  Population Fragmented Nuclei (%): 13% and 33%
  Population Healthy Nuclei (%): 73% and 49%
  Population Hoechst High Intensity Objects (%): 5% and 6%
  Population Membrane Permeable-Phenotype (%): 3%
  Population Mitochondria Different-Phenotype (%): 10% and 4%
  Population Mitotic Cells (%): 36% and 48%
  Population Normal (%): 94% and 93%
  Population Pyknosed Nuclei (%): 12% and 17%
  Population Tubulin-Different-Phenotype (%): 40% and 43%
  Total Cell Count: 187
